Results as given in PMC6865048 (Clinical cancer research : an official journal of the …, 2018).
Several values for one entry are separate records, joined by “and”; a condition that tells them apart may be missing. Equal values may be shown once. Entries after “also recorded” stand apart in the source; their conditions may differ. Read-outs that look alike come from different tables or passages of the source.

Assays:
[1] = type: in vivo, human
[2] = type: in vivo, human; conditions: single oral dose of 400 mg, at 2 to 24 h
In short: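 Adult recurrent glioblastoma patients took a single oral dose before resection. Contrast-enhancing tumor was taken intraoperatively, rinsed in ice-cold PBS, blot-dried, snap-frozen and held at -80° C. EDTA blood was spun at 4°C, 1,500 × g, 10 min. Total drug in plasma and tumor was measured by validated LC/MS-MS, and fraction unbound by equilibrium dialysis. Unbound concentration = total × fraction unbound. Kp and Kp,uu = tumor/plasma total and unbound ratios.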

γH2AX = assay: IHC of double-strand DNA damage in resected tumor vs matched archival tissue; type: in vivo, human; conditions: 8 hours
In short: (§1)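 A 0.5 cm³ re-resection tumor sample, snap-frozen at -80° C, was compared with FFPE tissue from the same patient's initial resection by IHC. Antibody conditions: γH2AX 1:100, 1 h at room temperature; PH3 1:100, overnight at 4°C; CC3 1:50, overnight at 4°C. Staining was quantified by semiquantitative image analysis. Mean fold change was tested against 1.000 by two-sided one-sample t test, or Wilcoxon signed-rank test if non-normal.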

phosphohistone-3 (PH3) = type: in vivo, human; conditions: for PH3 expression vs matched archival tissue: 8 hours
In short: as §1

cleaved caspase-3 (CC3) = assay: IHC of programmed cell death in resected tumor vs matched archival tissue; type: in vivo, human; conditions: for CC3 apoptotic marker vs matched archival tissue: 8 hours
In short: as §1

[3] = Safety assessment in the phase 0 trial; type: in vivo, human; conditions: single oral dose 100, 200 or 400 mg, 20 glioblastoma patients
In short: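 Twenty adult glioblastoma patients took a single oral dose before tumor resection. Screening collected demographics and medical history. Baseline safety assessments were physical examination, vital signs, ECOG performance status, concomitant medication record, hematology, biochemistry and urinalysis.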

Wee1 = conditions: cell-based assays; ref https://ncats.nih.gov/files/AZD1775.pdf; cited from earlier work
[4] = covariate model, estimate (%RSE)
[5] = 8-hour posttreatment interval (discussion)

Which “CL/F, apparent oral clearance” value ([1]; base model, estimate (%RSE)) does the source give for `C=CCn1c(=O)c2cnc(Nc3ccc(N4CCN(C)CC4)cc3)nc2n1-c1cccc(C(C)(C)O)n1` [AZD1775] here?
The value was 160 (15) L/hour.

And the “IIV of Ka” value ([1]; base model, estimate (%RSE))?
Its value is 100 (310) CV%.

What about the Ka ([1]; base model, estimate (%RSE)) of the same molecule?
Its Ka is 2.00 (114) h^−1.

And the “B, covariate effect of glomerular filtration rate on CL/F” value ([1]; covariate model, CL/F = A + B × (GFR - 98), estimate (%RSE))?
The value was 1.7 (44).

What about the “IIV of Ka” value [1, 4] of the same molecule?
Its value is 100 (300) CV%.

And the Ka [1, 4]?
Its Ka is 2.10 (111) h^−1.

What about the “V/F, apparent volume of distribution” value [1, 4] of the same molecule?
Its value is 1,500 (17) L.

What about the “CL/F, apparent oral clearance” value ([1]; covariate model, typical patient with GFR of 98 mL/minute, estimate (%RSE)) of the same molecule?
Its value is 160 L/hour and 160^a (14) L/hour.

What about the “interindividual variability of CL/F explained by glomerular filtration rate” value ([1]; covariate on CL/F) of the same molecule?
The value was 17%.

What about the Vd/F ([1]; human, plasma, oral) of the same molecule?
Its Vd/F is 1500 L.

What about the “first-order absorption rate constant (Ka)” value ([1]; one-compartment model, single oral dose 100, 200, 400 mg, glioblastoma patients) of the same molecule?
The value was 2.1 h⁻¹.

And the “mean unbound AZD1775 tumor concentration” value [2]?
Its value is 85 ng/g.

What about the “double-stranded DNA damage measured by γH2AX vs matched archival tissue” value (γH2AX; 100- and 400-mg dose cohorts) of the same molecule?
Its value is “less dramatic”.

And the “double-stranded DNA damage measured by γH2AX vs matched archival tissue” value (γH2AX; 200-mg dose cohort)?
The value was “increased”.

What about the cell-cycling (phosphohistone-3 (PH3); [5]) of the same molecule?
Its cell-cycling is “increased over threefold”.

And the PH3 expression change (phosphohistone-3 (PH3); 8-hour time interval, all dose cohorts together (n = 12), P = 0.0210)?
The PH3 expression change was “increased significantly”.

And the “PH3 expression vs matched archival tissue” value (phosphohistone-3 (PH3); 200-mg dose cohort)?
Its value is “Increased expression”.

And the “PH3 expression vs matched archival tissue” value (phosphohistone-3 (PH3); 400-mg dose cohort)?
Its value is “substantially increased”.

And the programmed cell death (cleaved caspase-3 (CC3); [5])?
Its programmed cell death is “increased threefold”.

What about the “mean increase in CC3 expression” value (cleaved caspase-3 (CC3); 8-hour time interval, all dose cohorts together (n = 12), P = 0.0727) of the same molecule?
The value was “+112.2%”.

And the “CC3 apoptotic marker vs matched archival tissue” value (cleaved caspase-3 (CC3); 200-mg dose cohort)?
The value was “increased most”.

And the “CC3 apoptotic marker vs matched archival tissue” value (cleaved caspase-3 (CC3); 400-mg group)?
Its value is “modest increase”.

What about the “tolerability / adverse effects” value [3] of the same molecule?
Its value is “No drug-related adverse events; also recorded: well-tolerated; no significant adverse effects were observed”.

What about the “in vitro IC50 for inhibition of Wee1 activity and induction of DNA damage as well as G2 checkpoint escape” value (Wee1) of the same molecule?
The value was 0.04 µg/mL.
